Legend:
[1] = molecular target: Sodium-dependent serotonin transporter (Rattus norvegicus, UniProt P31652); assay: In vitro for its binding affinity for serotonin transporter RB5-HT-T in rat cortical membranes; type: cell membranes
In short: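 Serotonin transporter affinity (RB5-HT-T). Compound tested at six concentrations in triplicate. Ki calculated from IC50 by Cheng–Prusoff and given as the mean of 2–3 experiments.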

[2] = molecular target: T1, 5-hydroxytryptamine receptor 1A (Homo sapiens) (UniProt P08908); assay: Binding affinity for 5-hydroxytryptamine 1A receptor was determined by incubating human 5-hydroxytryptamine 1A receptor transfected CHO cells with [3H]8-OH-DPAT; type: cell-based; set-up: concentration or dose not given beside the values; settings: concentration not given here
T1 sequence (whole entry): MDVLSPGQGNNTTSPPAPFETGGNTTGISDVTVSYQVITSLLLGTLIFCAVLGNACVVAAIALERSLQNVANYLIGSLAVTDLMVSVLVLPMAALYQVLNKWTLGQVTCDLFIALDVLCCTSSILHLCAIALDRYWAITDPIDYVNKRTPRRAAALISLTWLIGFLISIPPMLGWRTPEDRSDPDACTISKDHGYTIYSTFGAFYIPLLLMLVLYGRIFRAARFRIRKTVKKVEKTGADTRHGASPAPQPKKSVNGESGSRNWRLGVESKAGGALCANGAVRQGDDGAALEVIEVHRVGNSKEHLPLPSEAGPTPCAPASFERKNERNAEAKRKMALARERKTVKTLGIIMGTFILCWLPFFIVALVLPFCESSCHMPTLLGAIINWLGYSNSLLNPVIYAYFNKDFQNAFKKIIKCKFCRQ
In short: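 Displacement of [3H]-8-OH-DPAT binding in CHO cells transfected with human 5-HT1A receptors. Test compound at six concentrations, triplicate wells per experiment. IC50 converted to Ki (Cheng–Prusoff) and reported as the mean of 2–3 independent experiments.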

[3] = molecular target: T2, Adrenergic receptor alpha-1 (Rattus norvegicus, UniProt P15823+P23944+P43140); assay: Binding affinity at Alpha-1 adrenergic receptors on rat cortical membranes by [3H]prazosin displacement.
T2 sequence (P15823 whole entry): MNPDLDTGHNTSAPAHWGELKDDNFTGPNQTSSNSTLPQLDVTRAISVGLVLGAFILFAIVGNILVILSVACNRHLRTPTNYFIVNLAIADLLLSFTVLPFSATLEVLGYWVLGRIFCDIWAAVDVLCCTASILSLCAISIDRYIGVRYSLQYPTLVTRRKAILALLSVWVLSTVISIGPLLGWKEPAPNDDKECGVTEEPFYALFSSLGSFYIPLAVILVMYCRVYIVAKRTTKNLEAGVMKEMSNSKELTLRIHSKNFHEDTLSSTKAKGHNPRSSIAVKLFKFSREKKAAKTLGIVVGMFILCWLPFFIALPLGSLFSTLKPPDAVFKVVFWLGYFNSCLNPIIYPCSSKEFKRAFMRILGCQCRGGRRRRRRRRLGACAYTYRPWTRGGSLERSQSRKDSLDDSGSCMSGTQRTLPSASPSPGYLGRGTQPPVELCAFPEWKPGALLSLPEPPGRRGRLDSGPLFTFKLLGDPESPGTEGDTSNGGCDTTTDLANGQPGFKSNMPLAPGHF
T2 sequence (P23944 whole entry): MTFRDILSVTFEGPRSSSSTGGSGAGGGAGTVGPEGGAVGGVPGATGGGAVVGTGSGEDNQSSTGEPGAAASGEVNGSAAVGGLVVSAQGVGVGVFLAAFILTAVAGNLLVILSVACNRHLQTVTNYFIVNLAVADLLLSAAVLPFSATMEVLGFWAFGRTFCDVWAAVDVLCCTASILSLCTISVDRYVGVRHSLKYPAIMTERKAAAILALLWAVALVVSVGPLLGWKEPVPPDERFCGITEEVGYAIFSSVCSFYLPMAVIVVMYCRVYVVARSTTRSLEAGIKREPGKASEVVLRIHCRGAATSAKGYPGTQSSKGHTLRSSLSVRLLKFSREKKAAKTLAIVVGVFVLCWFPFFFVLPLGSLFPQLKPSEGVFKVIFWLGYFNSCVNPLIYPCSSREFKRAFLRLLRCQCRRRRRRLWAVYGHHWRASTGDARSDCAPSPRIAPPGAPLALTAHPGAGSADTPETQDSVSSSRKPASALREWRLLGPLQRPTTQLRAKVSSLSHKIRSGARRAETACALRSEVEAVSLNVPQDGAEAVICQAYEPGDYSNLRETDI
T2 sequence (P43140 whole entry): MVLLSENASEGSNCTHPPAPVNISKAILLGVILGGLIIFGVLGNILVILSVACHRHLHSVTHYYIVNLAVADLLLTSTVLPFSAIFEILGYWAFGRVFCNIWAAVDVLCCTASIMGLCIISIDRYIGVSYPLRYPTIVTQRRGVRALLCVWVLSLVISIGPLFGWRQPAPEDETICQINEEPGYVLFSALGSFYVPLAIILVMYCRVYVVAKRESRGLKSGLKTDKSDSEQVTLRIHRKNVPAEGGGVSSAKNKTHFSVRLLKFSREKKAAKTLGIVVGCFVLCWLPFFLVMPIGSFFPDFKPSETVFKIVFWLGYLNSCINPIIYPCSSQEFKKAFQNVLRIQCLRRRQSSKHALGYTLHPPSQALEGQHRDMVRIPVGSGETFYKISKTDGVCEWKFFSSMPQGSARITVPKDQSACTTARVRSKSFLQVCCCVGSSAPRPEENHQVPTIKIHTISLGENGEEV
In short: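 Rat cortical membranes incubated with [3H]-prazosin and test compound. Six concentrations per experiment, each run in triplicate; Ki derived from IC50 by the Cheng–Prusoff method and given as the mean of 2–3 experiments.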

[4] = molecular target: Adrenergic receptor alpha-1 (Rattus norvegicus) (UniProt P15823+P23944+P43140); assay: In vitro inhibition of [3H]prazosin binding to rat Alpha-1 adrenergic receptors on cortical membranes at 1 uM.; type: cell membranes; settings: Membrane

Sodium-dependent serotonin transporter, sequence (P31652 whole entry): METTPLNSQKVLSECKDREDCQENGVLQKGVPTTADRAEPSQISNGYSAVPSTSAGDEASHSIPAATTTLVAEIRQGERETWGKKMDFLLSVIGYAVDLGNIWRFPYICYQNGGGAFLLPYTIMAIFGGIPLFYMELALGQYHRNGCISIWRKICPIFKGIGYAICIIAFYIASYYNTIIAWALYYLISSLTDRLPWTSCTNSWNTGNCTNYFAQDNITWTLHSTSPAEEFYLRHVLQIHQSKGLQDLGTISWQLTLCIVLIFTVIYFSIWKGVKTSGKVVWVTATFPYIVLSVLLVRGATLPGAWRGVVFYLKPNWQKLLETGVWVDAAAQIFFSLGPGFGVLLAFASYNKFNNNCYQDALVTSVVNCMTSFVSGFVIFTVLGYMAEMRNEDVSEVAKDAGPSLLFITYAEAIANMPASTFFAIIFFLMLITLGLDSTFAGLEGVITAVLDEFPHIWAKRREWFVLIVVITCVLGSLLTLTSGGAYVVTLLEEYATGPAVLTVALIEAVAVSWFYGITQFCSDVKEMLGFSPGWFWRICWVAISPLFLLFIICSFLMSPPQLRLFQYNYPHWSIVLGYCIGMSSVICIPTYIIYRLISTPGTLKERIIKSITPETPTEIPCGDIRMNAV

What does the source list for `COc1cccc2c1CCN([C@H]1CC[C@H](c3c[nH]c4ccc(C#N)cc43)CC1)C2`?
Ki [1]: 12 nM; inhibition [2]: 47%

With `N#Cc1ccc2[nH]cc([C@H]3CC[C@H](N4CCc5ccccc5C4)CC3)c2c1` as the molecule, how does the Ki [1] read?
The Ki was 10 nM.

What about the inhibition [2] of the same molecule?
Its inhibition is 10%.

What about the Ki [3] of the same molecule?
Its Ki is 88 nM.

How did the Ki [1] turn out when `N#Cc1ccc2[nH]cc(C3=CCC(NCc4ccccc4)CC3)c2c1` (configuration not stated) was run?
The Ki was 3.13 nM.

And the inhibition [2]?
The inhibition was 87%.

And the inhibition [4]?
The inhibition was 27%.

With `COc1ccc2c(c1)CCN(CCCc1c[nH]c3ccc(F)cc13)C2` as the molecule, how does the Ki [3] read?
The Ki was 58 nM.

With `COc1ccc2c(c1)CCN([C@H]1CC[C@H](c3c[nH]c4ccc(C#N)cc43)CC1)C2` as the molecule, how does the Ki [1] read?
Its Ki is 8 nM.

And the inhibition [2]?
The inhibition was 74%.

And the Ki [3]?
The Ki was 228 nM.

How did the Ki [1] turn out when `N#Cc1ccc2[nH]cc(C3=CCC(NCCc4ccccc4)CC3)c2c1` (configuration not stated) was run?
Its Ki is 1.54 nM.

What about the inhibition [2] of the same molecule?
The inhibition was 41%.

What about the inhibition [4] of the same molecule?
The inhibition was 32%.

What does the source list for `COc1ccc2c(c1)CN([C@H]1CC[C@@H](c3c[nH]c4ccc(C#N)cc43)CC1)CC2`?
Ki [1]: 0.8 nM; inhibition [2]: 26%; inhibition [4]: 11%

With `N#Cc1ccc2[nH]cc([C@H]3CC[C@@H](N4CCCCC4)CC3)c2c1` as the molecule, how does the Ki [1] read?
The Ki was 22 nM.

What about the inhibition [2] of the same molecule?
The inhibition was 0%.

And the inhibition [4]?
Its inhibition is 3%.

Which results are given for `Fc1ccc2[nH]cc([C@H]3CC[C@H](NCc4ccccc4)CC3)c2c1`?
Ki [1]: 16 nM; inhibition [2]: 11%; inhibition [4]: 8%

With `COc1ccc2c(c1)CN([C@H]1CC[C@H](c3c[nH]c4ccc(C#N)cc43)CC1)CC2` as the molecule, how does the Ki [1] read?
The Ki was 12 nM.

And the inhibition [2]?
The inhibition was 48%.

And the Ki [3]?
Its Ki is 113 nM.

`N#Cc1ccc2[nH]cc([C@H]3CC[C@@H](NCCc4ccccc4)CC3)c2c1` was tested. Which Ki [1] did it give?
Its Ki is 7.5 nM.

What about the inhibition [2] of the same molecule?
Its inhibition is 0%.

What about the inhibition [4] of the same molecule?
The inhibition was 40%.

With `COc1ccc2c(c1)CCN([C@H]1CC[C@@H](c3c[nH]c4ccc(C#N)cc43)CC1)C2` as the molecule, how does the Ki [1] read?
The Ki was 0.1 nM.

And the inhibition [2]?
Its inhibition is 21%.

And the inhibition [4]?
The inhibition was 11%.

What does the source list for `COc1cccc2c1CCN([C@H]1CC[C@@H](c3c[nH]c4ccc(C#N)cc43)CC1)C2`?
Ki [1]: 0.61 nM; inhibition [2]: 7%

With `COc1cccc2c1CN([C@H]1CC[C@@H](c3c[nH]c4ccc(C#N)cc43)CC1)CC2` as the molecule, how does the Ki [1] read?
Its Ki is 1.01 nM.

What about the inhibition [2] of the same molecule?
The inhibition was 14%.

Which Ki [1] does the source give for `N#Cc1ccc2[nH]cc(C3=CCC(N4CCCCC4)CC3)c2c1` (configuration not stated) here?
The Ki was 178 nM.

And the inhibition [2]?
Its inhibition is 0%.

And the inhibition [4]?
The inhibition was 10%.

For `N#Cc1ccc2[nH]cc([C@H]3CC[C@@H](NCc4ccccc4)CC3)c2c1`, which Ki [1] is on record?
The Ki was 7.5 nM.

What about the inhibition [2] of the same molecule?
Its inhibition is 15%.

And the inhibition [4]?
Its inhibition is 17%.

With `N#Cc1ccc2[nH]cc([C@H]3CC[C@H](NCCc4ccccc4)CC3)c2c1` as the molecule, how does the Ki [1] read?
Its Ki is 1.98 nM.

And the inhibition [2]?
The inhibition was 0%.

And the inhibition [4]?
Its inhibition is 56%.

How did the inhibition [2] turn out when `Fc1ccc2[nH]cc(CCCN3CCc4ccccc4C3)c2c1` was run?
The inhibition was 48%.

Which Ki [1] does the source give for `Fc1ccc2[nH]cc([C@H]3CC[C@@H](NCc4ccccc4)CC3)c2c1` here?
The Ki was 21 nM.

And the inhibition [2]?
Its inhibition is 3%.

And the inhibition [4]?
Its inhibition is 9%.

With `c1ccc(CN[C@H]2CC[C@H](c3c[nH]c4ccccc43)CC2)cc1` as the molecule, how does the Ki [1] read?
The Ki was 107 nM.

What about the inhibition [2] of the same molecule?
The inhibition was 32%.

What about the inhibition [4] of the same molecule?
The inhibition was 64%.

`COc1cccc2c1CN([C@H]1CC[C@H](c3c[nH]c4ccc(C#N)cc43)CC1)CC2` was tested. Which Ki [1] did it give?
Its Ki is 7.5 nM.

And the inhibition [2]?
Its inhibition is 46%.

For `c1ccc(CN[C@H]2CC[C@@H](c3c[nH]c4ccccc43)CC2)cc1`, which Ki [1] is on record?
Its Ki is 855 nM.

And the inhibition [2]?
Its inhibition is 0%.

And the inhibition [4]?
The inhibition was 21%.

Which Ki [1] does the source give for `N#Cc1ccc2[nH]cc([C@H]3CC[C@H](N4CCCCC4)CC3)c2c1` here?
The Ki was 152 nM.

What about the inhibition [2] of the same molecule?
The inhibition was 0%.

What about the inhibition [4] of the same molecule?
The inhibition was 14%.

What does the source list for `N#Cc1ccc2[nH]cc([C@H]3CC[C@H](NCc4ccccc4)CC3)c2c1`?
Ki [1]: 25 nM; inhibition [2]: 37%; inhibition [4]: 28%

How did the Ki [1] turn out when `N#Cc1ccc2[nH]cc([C@H]3CC[C@@H](N4CCc5ccccc5C4)CC3)c2c1` was run?
Its Ki is 1.23 nM.

What about the inhibition [2] of the same molecule?
Its inhibition is 0%.

What about the Ki [3] of the same molecule?
Its Ki is 337 nM.

Source: ChEMBL document CHEMBL1134143, “Studies towards the next generation of antidepressants. Part 1: Indolylcyclohexylamines as potent serotonin reuptake inhibitors” (Bioorg Med Chem Lett, 2001)
